Assay results reported in paper PMC4624265 (Nuclear medicine and biology, 2015).
pIC50: −log10 of the molar value.

Tests used:
PSMA [1] = biological target: T1, PSMA (Homo sapiens, UniProt Q04609); assay: Reversibility assay; type: biochemical
[2] = test system: mice bearing CWR22Rv1 tumor xenografts; assay: Ex vivo biodistribution in CWR22Rv1 tumor-bearing mice; settings: indicated by insignificant bone uptake
Procedure, shortened: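 Male athymic NCr-nu/nu mice carried CWR22Rv1 xenografts (about 10^6 cells in 50/50 complete medium/matrigel, right shoulder), used 4–5 weeks after implantation. Under isoflurane, HPLC-purified radiotracer (35–40 μCi in saline) was given by tail vein. For blocking, 250 μg of the PSMA inhibitor in saline was given 1 h before tracer, 4 h group only. Mice were euthanized at 1 h or 4 h, n = 4. Blood was taken by cardiac puncture; organs were weighed and gamma-counted. %ID/g was calculated against standards; two-tailed t-test, p<0.05.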

PSMA [3] = biological target: T1, PSMA; assay: PSMA inhibition assay; type: biochemical

T1 sequence (Q04609 whole entry): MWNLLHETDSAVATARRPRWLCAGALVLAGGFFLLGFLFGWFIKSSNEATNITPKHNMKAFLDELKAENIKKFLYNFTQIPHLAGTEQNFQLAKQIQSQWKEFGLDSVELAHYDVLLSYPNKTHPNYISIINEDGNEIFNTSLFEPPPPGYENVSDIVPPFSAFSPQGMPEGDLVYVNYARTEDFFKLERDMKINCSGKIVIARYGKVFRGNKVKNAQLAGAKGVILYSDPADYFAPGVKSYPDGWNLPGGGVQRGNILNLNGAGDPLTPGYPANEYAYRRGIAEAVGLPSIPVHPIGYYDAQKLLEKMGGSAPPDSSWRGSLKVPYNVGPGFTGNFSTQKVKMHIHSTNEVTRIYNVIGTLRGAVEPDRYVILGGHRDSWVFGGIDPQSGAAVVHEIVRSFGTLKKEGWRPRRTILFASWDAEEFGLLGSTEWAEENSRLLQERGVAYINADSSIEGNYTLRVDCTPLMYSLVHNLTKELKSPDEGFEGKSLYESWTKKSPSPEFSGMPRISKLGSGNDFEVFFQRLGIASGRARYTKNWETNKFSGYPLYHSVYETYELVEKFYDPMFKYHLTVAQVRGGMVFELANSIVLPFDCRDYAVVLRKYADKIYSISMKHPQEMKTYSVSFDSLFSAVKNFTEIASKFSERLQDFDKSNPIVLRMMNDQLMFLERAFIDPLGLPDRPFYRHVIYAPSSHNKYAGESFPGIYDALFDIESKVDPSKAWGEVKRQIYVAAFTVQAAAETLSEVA

Row | Structure (SMILES) | Mode of binding to PSMA (PSMA [1]) | Defluorination in vivo [2] | pIC50 (PSMA [3])
1 | O=C(O)CCC(NP(=O)(O)OCCC[C@@H](NC(=O)CC[C@H](NC(=O)CCCCCNC(=O)c1ccc(F)cc1)C(=O)O)C(=O)O)C(=O)O (stereo partly drawn) [compound 5, 2-(((S)-((4R)-4-carboxy-4-(4-carboxy-4-(6-(4-fluorobenzamido)hexanamido)butanamido)butoxy)(hydroxy)phosphoryl)amino) pentanedioic acid] | irreversible | no defluorination | 
2 | NCCCCCC(=O)N[C@@H](CCC(=O)N[C@H](CCCOP(=O)(O)NC(CCC(=O)O)C(=O)O)C(=O)O)C(=O)O (stereo partly drawn) [compound 3, 2-(((S)-((4R)-4-(4-(6-aminohexanamido)-4-carboxybutanamido)-4-carboxybut-oxy) (hydroxy)phosphoryl)amino)pentanedioic acid] | irreversible |  | 7.72
